Experimental data as given in ChEMBL document CHEMBL1777764, “Synthesis and evaluation of 1-(1H-indol-3-yl)ethanamine derivatives as new antibacterial agents” (Bioorg Med Chem, 2011).
Values after ≈ are worked out from the molar mass of the structure shown.

Experiments:
Type in all cases: functional
[1] = test system: Staphylococcus epidermidis; test: Antibacterial activity against Staphylococcus epidermidis CIP 103627 after 18 hrs by broth microdilution method; settings: CIP 103627, 18 h
Summary of the method: (§1)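 MIC by broth microdilution per ISO 20776-1:2006 and CLSI M07-A8. Inoculum 10^6 cfu/ml in Mueller-Hinton broth with compound serially diluted, final concentrations 2 to 128 ug/ml, duplicate rows, no-drug growth control. Incubation 18 h at 37 °C. MIC taken as lowest concentration giving complete inhibition of visible growth. Each compound tested at least twice.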

[2] = test system: Staphylococcus aureus; test: Antibacterial activity against Staphylococcus aureus ATCC 6538 after 18 hrs by broth microdilution method; settings: ATCC 6538, 18 h; summary of the method: as §1
[3] = test system: Staphylococcus epidermidis; test: Antibacterial activity against Staphylococcus epidermidis ATCC 12228 after 18 hrs by broth microdilution method; settings: ATCC 12228, 18 h; summary of the method: as §1
[4] = test system: Staphylococcus aureus; test: Antibacterial activity against Staphylococcus aureus CIP 65.6 after 18 hrs by broth microdilution method; settings: CIP 65.6, 18 h; summary of the method: as §1
[5] = test system: Staphylococcus epidermidis; test: Antibacterial activity against Staphylococcus epidermidis CIP 81.55 after 18 hrs by broth microdilution method; settings: CIP 81.55, 18 h; summary of the method: as §1
[6] = test system: Staphylococcus aureus; test: Antibacterial activity against Staphylococcus aureus ATCC 25923 after 18 hrs by broth microdilution method; settings: ATCC 25923, 18 h; summary of the method: as §1
[7] = test system: Staphylococcus aureus; test: Antibacterial activity against Staphylococcus aureus CIP 103428 after 18 hrs by broth microdilution method; settings: CIP 103428, 18 h; summary of the method: as §1
[8] = test system: Staphylococcus aureus; test: Antibacterial activity against Staphylococcus aureus ATCC 29213 after 18 hrs by broth microdilution method; settings: ATCC 29213, 18 h; summary of the method: as §1
[9] = test system: Staphylococcus aureus; test: Antibacterial activity against Staphylococcus aureus ATCC 9144 after 18 hrs by broth microdilution method; settings: ATCC 9144, 18 h; summary of the method: as §1

MIC [1] [µg/mL] | MIC [2] [µg/mL] | MIC [3] [µg/mL] | MIC [4] [µg/mL] | MIC [5] [µg/mL] | MIC [6] [µg/mL] | MIC [7] [µg/mL] | MIC [8] [µg/mL] | MIC [9] [µg/mL] | SMILES
64 (≈ 196 µM) | 64 (≈ 196 µM) | 64 (≈ 196 µM) | 64 (≈ 196 µM) | 64 (≈ 196 µM) | 64 (≈ 196 µM) | 64 (≈ 196 µM) | 64 (≈ 196 µM) | 64 (≈ 196 µM) | CC(C)(C)OC(=O)NCC(NO)c1c[nH]c2ccc(Cl)cc12 (configuration not stated)
> 128 | > 128 | > 128 | > 128 | > 128 | > 128 | > 128 | > 128 | > 128 | CC(C)(C)OC(=O)NCC(NO)c1c[nH]c2ccc(F)cc12 (configuration not stated)
128 (≈ 346 µM) | 128 (≈ 346 µM) | 128 (≈ 346 µM) | 128 (≈ 346 µM) | 128 (≈ 346 µM) | 128 (≈ 346 µM) | 128 (≈ 346 µM) | 128 (≈ 346 µM) | 128 (≈ 346 µM) | CC(C)(C)OC(=O)NCC(NO)c1c[nH]c2cccc(Br)c12 (configuration not stated)
64 (≈ 173 µM) | 64 (≈ 173 µM) | 64 (≈ 173 µM) | 64 (≈ 173 µM) | 64 (≈ 173 µM) | 64 (≈ 173 µM) | 64 (≈ 173 µM) | 64 (≈ 173 µM) | 64 (≈ 173 µM) | CC(C)(C)OC(=O)NCC(NO)c1c[nH]c2cc(Br)ccc12 (configuration not stated)
> 128 | > 128 | > 128 | > 128 | > 128 | > 128 | > 128 | > 128 | > 128 | CC(C)(C)OC(=O)NCC(NO)c1c[nH]c2cc(F)ccc12 (configuration not stated)
> 128 | 128 (≈ 393 µM) | > 128 | 128 (≈ 393 µM) | > 128 | 128 (≈ 393 µM) | 128 (≈ 393 µM) | 128 (≈ 393 µM) | 128 (≈ 393 µM) | CC(C)(C)OC(=O)NCC(NO)c1c[nH]c2cc(Cl)ccc12 (configuration not stated)
64 (≈ 240 µM) | 128 (≈ 481 µM) | 64 (≈ 240 µM) | 128 (≈ 481 µM) | 64 (≈ 240 µM) | 128 (≈ 481 µM) | 128 (≈ 481 µM) | 128 (≈ 481 µM) | 128 (≈ 481 µM) | CC(c1c[nH]c2ccccc12)N(O)Cc1ccccc1 (configuration not stated)
64 (≈ 173 µM) | 32 (≈ 86.4 µM) | 64 (≈ 173 µM) | 32 (≈ 86.4 µM) | 64 (≈ 173 µM) | 32 (≈ 86.4 µM) | 32 (≈ 86.4 µM) | 32 (≈ 86.4 µM) | 32 (≈ 86.4 µM) | CC(C)(C)OC(=O)NCC(NO)c1c[nH]c2ccc(Br)cc12 (configuration not stated)
64 (≈ 153 µM) | 32 (≈ 76.7 µM) | 64 (≈ 153 µM) | 32 (≈ 76.7 µM) | 64 (≈ 153 µM) | 32 (≈ 76.7 µM) | 32 (≈ 76.7 µM) | 32 (≈ 76.7 µM) | 32 (≈ 76.7 µM) | CC(C)(C)OC(=O)NCC(NO)c1c[nH]c2ccc(I)cc12 (configuration not stated)
> 128 | > 128 | > 128 | > 128 | > 128 | > 128 | > 128 | > 128 | > 128 | CC(C)(C)OC(=O)NCC(NO)c1c[nH]c2ccccc12 (configuration not stated)

SMILES | MIC [1] [µg/mL] | MIC [2] [µg/mL] | MIC [3] [µg/mL] | MIC [4] [µg/mL] | MIC [5] [µg/mL] | MIC [6] [µg/mL] | MIC [7] [µg/mL] | MIC [8] [µg/mL] | MIC [9] [µg/mL]
CC(NO)c1c[nH]c2ccc(Br)cc12 (configuration not stated) | 64 (≈ 251 µM) | 64 (≈ 251 µM) | 64 (≈ 251 µM) | 64 (≈ 251 µM) | 64 (≈ 251 µM) | 64 (≈ 251 µM) | 64 (≈ 251 µM) | 64 (≈ 251 µM) | 64 (≈ 251 µM)
CC(NO)c1c[nH]c2ccccc12 (configuration not stated) | 64 (≈ 363 µM) | 128 (≈ 726 µM) | 64 (≈ 363 µM) | 128 (≈ 726 µM) | 64 (≈ 363 µM) | 128 (≈ 726 µM) | 128 (≈ 726 µM) | 128 (≈ 726 µM) | 128 (≈ 726 µM)
CC(NO)c1c[nH]c2ccc(F)cc12 (configuration not stated) | 64 (≈ 330 µM) | 64 (≈ 330 µM) | 64 (≈ 330 µM) | 64 (≈ 330 µM) | 64 (≈ 330 µM) | 64 (≈ 330 µM) | 64 (≈ 330 µM) | 64 (≈ 330 µM) | 64 (≈ 330 µM)
